Tested on: Staphylococcus aureus
Assay: Antimicrobial activity against Staphylococcus aureus ATCC 35556 assessed as inhibition of bacterial biofilm formation after 18 hrs by broth microdilution method in presence of 5 ug/ml fibronectin
Assay type: functional
In short: (§1)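 Polystyrene 96-well wells precoated with 100 μl fibronectin or fibrinogen (0–20 μg protein/ml) for 24 h at 4°C. Wells then washed with sterile water. The standard MBIC biofilm assay followed: 0.5× TSB with 1% glucose, 2% DMSO, 18 h at 37°C, crystal violet read at OD600.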

Structure (SMILES)	MBIC
CCOc1cc(/C=C2\SC(=S)N(c3cccc(F)c3)C2=O)ccc1O	6.25 µM
CCOc1cc(/C=C2\SC(=S)N(c3ccc(F)cc3)C2=O)ccc1O	3.125 µM

Tested on: Staphylococcus epidermidis
Assay: Antimicrobial activity against coagulase-negative Staphylococcus epidermidis isolate WTBF-47 assessed as inhibition of bacterial biofilm after 18 hrs by broth microdilution method
Assay type: functional
In short: (§2)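 Static biofilm in tissue culture-treated polystyrene 96-well plates in 0.5× TSB with 1% glucose. Overnight culture diluted 1:100 gives about 5 × 10^6 cells/well. Compound 2-fold series, final 0.2–100 μM, 2% DMSO. Incubated 18 h at 37°C. Washed, heat-fixed 60°C for 60 min, stained with 0.06% crystal violet, read at OD600. MBIC is the lowest concentration giving ≥80% inhibition versus untreated. Geometric mean of ≥3 independent experiments.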

Structure (SMILES)	MBIC
CCOc1cc(/C=C2\SC(=S)N(c3cccc(F)c3)C2=O)ccc1O	42 µM
CCOc1cc(/C=C2\SC(=S)N(c3ccc(F)cc3)C2=O)ccc1O	29.7 µM

Tested on: Staphylococcus aureus
Assay: Antimicrobial activity against Staphylococcus aureus ATCC 35556 assessed as inhibition of bacterial biofilm after 18 hrs by broth microdilution method
Assay type: functional
In short: as §2

Structure (SMILES)	MBIC
CCOc1cc(/C=C2\SC(=S)N(c3cccc(F)c3)C2=O)ccc1O	4.4 µM
CCOc1cc(/C=C2\SC(=S)N(c3ccc(F)cc3)C2=O)ccc1O	2.6 µM

Tested on: Enterococcus faecalis
Assay: Antimicrobial activity against Enterococcus faecalis isolate F177 on medical grade silicone disk assessed as inhibition of bacterial biofilm after 18 hrs by broth microdilution method

Structure (SMILES)	MBIC90
CCOc1cc(/C=C2\SC(=S)N(c3cccc(F)c3)C2=O)ccc1O	>=100 uM
CCOc1cc(/C=C2\SC(=S)N(c3ccc(F)cc3)C2=O)ccc1O	>=100 uM

Tested on: Escherichia coli
Assay: Antimicrobial activity against Escherichia coli ATCC 25922 assessed as inhibition of bacterial biofilm after 18 hrs by broth microdilution method
Assay type: functional
In short: (§3)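 Polystyrene plates with breathable lids in 1× TSB (0.25% glucose), 37°C for 18 h. Biofilms form at the air-liquid interface. Stained with crystal violet, dye eluted with 30% acetic acid, OD read. Compound 2-fold series, final 0.2–100 μM in 2% DMSO. MBIC taken at ≥80% inhibition versus untreated. Geometric mean of ≥3 experiments.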

Structure (SMILES)	MBIC
CCOc1cc(/C=C2\SC(=S)N(c3cccc(F)c3)C2=O)ccc1O	>=100 uM
CCOc1cc(/C=C2\SC(=S)N(c3ccc(F)cc3)C2=O)ccc1O	>=100 uM

Tested on: Enterococcus faecalis
Assay: Antimicrobial activity against vancomycin-resistant Enterococcus faecalis ATCC 51299 assessed as inhibition of bacterial biofilm after 18 hrs by broth microdilution method
Assay type: functional
In short: (§4)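 Biofilm MBIC on tissue culture-treated polystyrene 96-well plates. Twofold dilutions, 0.2 to 100 μM final, with 2% DMSO final. Inoculum was an overnight culture diluted 1:100 (~5 × 10^6 cells/well) in 0.5× TSB plus 1% glucose, grown 18 h at 37°C. Wells washed, heat-fixed 60°C 60 min, stained with 0.06% crystal violet, OD600 read. MBIC is the lowest concentration giving ≥80% inhibition versus untreated; geometric mean of ≥3 experiments.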

Structure (SMILES)	MBIC
CCOc1cc(/C=C2\SC(=S)N(c3cccc(F)c3)C2=O)ccc1O	25 µM
CCOc1cc(/C=C2\SC(=S)N(c3ccc(F)cc3)C2=O)ccc1O	12.5 µM

Tested on: Staphylococcus aureus
Assay: Antimicrobial activity against Staphylococcus aureus ATCC 35556 assessed as inhibition of bacterial biofilm formation after 18 hrs by broth microdilution method in presence of 2 ug/ml fibrinogen
Assay type: functional
In short: as §1

Structure (SMILES)	MBIC
CCOc1cc(/C=C2\SC(=S)N(c3cccc(F)c3)C2=O)ccc1O	6.25 µM
CCOc1cc(/C=C2\SC(=S)N(c3ccc(F)cc3)C2=O)ccc1O	3.125 µM

Tested on: Enterococcus faecium
Assay: Antimicrobial activity against vancomycin-resistant Enterococcus faecium isolate EF208 assessed as inhibition of bacterial biofilm after 18 hrs by broth microdilution method
Assay type: functional
In short: as §4

Structure (SMILES)	MBIC
CCOc1cc(/C=C2\SC(=S)N(c3cccc(F)c3)C2=O)ccc1O	50 µM
CCOc1cc(/C=C2\SC(=S)N(c3ccc(F)cc3)C2=O)ccc1O	31.5 µM

Tested on: Staphylococcus aureus
Assay: Antimicrobial activity against methicillin-susceptible Staphylococcus aureus on medical grade silicone disk assessed as inhibition of bacterial biofilm after 18 hrs by broth microdilution method
Assay type: functional
In short: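 S. aureus ATCC 35556 biofilms were grown on autoclaved medical-grade silicone disks fixed in 24-well plates. The inoculum was a 1:100 dilution of an overnight culture in 0.5× TSB with 1% glucose, with compound at 0× to 8× MBIC and 2% DMSO final, in at least three wells. Plates were held about 18 h at 37°C, water-washed, heat-fixed at 60°C for 60 min, and stained with 0.06% CV. CV was eluted in 30% acetic acid and read at OD600, averaging three disks; runs were repeated ≥3 times.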

Structure (SMILES)	MBIC90
CCOc1cc(/C=C2\SC(=S)N(c3cccc(F)c3)C2=O)ccc1O	70.7 µM
CCOc1cc(/C=C2\SC(=S)N(c3ccc(F)cc3)C2=O)ccc1O	79.4 µM

Tested on: Staphylococcus aureus
Assay: Antimicrobial activity against Staphylococcus aureus NCTC 8325 on medical grade silicone disk assessed as inhibition of bacterial biofilm after 18 hrs by broth microdilution method

Structure (SMILES)	MBIC90
CCOc1cc(/C=C2\SC(=S)N(c3cccc(F)c3)C2=O)ccc1O	70.7 µM
CCOc1cc(/C=C2\SC(=S)N(c3ccc(F)cc3)C2=O)ccc1O	79.4 µM

Tested on: Enterococcus faecalis
Assay: Antimicrobial activity against vancomycin-resistant Enterococcus faecalis isolate F317 assessed as inhibition of bacterial biofilm after 18 hrs by broth microdilution method
Assay type: functional
In short: as §4

Structure (SMILES)	MBIC
CCOc1cc(/C=C2\SC(=S)N(c3cccc(F)c3)C2=O)ccc1O	100 µM
CCOc1cc(/C=C2\SC(=S)N(c3ccc(F)cc3)C2=O)ccc1O	25 µM

Tested on: Staphylococcus aureus
Assay: Antimicrobial activity against Staphylococcus aureus ATCC 35556 assessed as inhibition of bacterial biofilm formation after 18 hrs by broth microdilution method in presence of 20 ug/ml fibronectin
Assay type: functional
In short: as §1

Structure (SMILES)	MBIC
CCOc1cc(/C=C2\SC(=S)N(c3cccc(F)c3)C2=O)ccc1O	6.25 µM
CCOc1cc(/C=C2\SC(=S)N(c3ccc(F)cc3)C2=O)ccc1O	6.25 µM

Tested on: Staphylococcus epidermidis
Assay: Antimicrobial activity against Staphylococcus epidermidis 1457 on medical grade silicone disk assessed as inhibition of bacterial biofilm after 18 hrs by broth microdilution method
Assay type: functional

Structure (SMILES)	MBIC90
CCOc1cc(/C=C2\SC(=S)N(c3cccc(F)c3)C2=O)ccc1O	59.5 µM
CCOc1cc(/C=C2\SC(=S)N(c3ccc(F)cc3)C2=O)ccc1O	42 µM

Tested on: Staphylococcus epidermidis
Assay: Antimicrobial activity against coagulase-negative Staphylococcus epidermidis isolate WTBF-40 assessed as inhibition of bacterial biofilm after 18 hrs by broth microdilution method
Assay type: functional
In short: as §2

Structure (SMILES)	MBIC
CCOc1cc(/C=C2\SC(=S)N(c3cccc(F)c3)C2=O)ccc1O	59.5 µM
CCOc1cc(/C=C2\SC(=S)N(c3ccc(F)cc3)C2=O)ccc1O	50 µM

Tested on: Staphylococcus aureus
Assay: Antimicrobial activity against hospital acquired methicillin-resistant Staphylococcus aureus isolate 47263 assessed as inhibition of bacterial biofilm after 18 hrs by broth microdilution method
Assay type: functional
In short: as §4

Structure (SMILES)	MBIC
CCOc1cc(/C=C2\SC(=S)N(c3cccc(F)c3)C2=O)ccc1O	8.8 µM
CCOc1cc(/C=C2\SC(=S)N(c3ccc(F)cc3)C2=O)ccc1O	8.8 µM

Tested on: Staphylococcus aureus
Assay: Antimicrobial activity against hospital acquired methicillin-resistant Staphylococcus aureus isolate 1094 assessed as inhibition of bacterial biofilm after 18 hrs by broth microdilution method
Assay type: functional
In short: as §4

Structure (SMILES)	MBIC
CCOc1cc(/C=C2\SC(=S)N(c3cccc(F)c3)C2=O)ccc1O	100 µM
CCOc1cc(/C=C2\SC(=S)N(c3ccc(F)cc3)C2=O)ccc1O	100 µM

Tested on: Staphylococcus aureus
Assay: Antimicrobial activity against community-acquired Staphylococcus aureus MW2 on medical grade silicone disk assessed as inhibition of bacterial biofilm after 18 hrs by broth microdilution method
Assay type: functional

Structure (SMILES)	MBIC90
CCOc1cc(/C=C2\SC(=S)N(c3cccc(F)c3)C2=O)ccc1O	70.7 µM
CCOc1cc(/C=C2\SC(=S)N(c3ccc(F)cc3)C2=O)ccc1O	79.4 µM

Tested on: Staphylococcus aureus
Assay: Antimicrobial activity against community acquired methicillin-resistant Staphylococcus aureus isolate 24209 assessed as inhibition of bacterial biofilm after 18 hrs by broth microdilution method
Assay type: functional
In short: as §4

Structure (SMILES)	MBIC
CCOc1cc(/C=C2\SC(=S)N(c3cccc(F)c3)C2=O)ccc1O	100 µM
CCOc1cc(/C=C2\SC(=S)N(c3ccc(F)cc3)C2=O)ccc1O	100 µM

Tested on: Staphylococcus aureus
Assay: Antimicrobial activity against Staphylococcus aureus ATCC 35556 assessed as inhibition of bacterial biofilm formation after 18 hrs by broth microdilution method in presence of 10 ug/ml fibrinogen
Assay type: functional
In short: as §1

Structure (SMILES)	MBIC
CCOc1cc(/C=C2\SC(=S)N(c3cccc(F)c3)C2=O)ccc1O	6.25 µM
CCOc1cc(/C=C2\SC(=S)N(c3ccc(F)cc3)C2=O)ccc1O	3.125 µM

Tested on: Enterococcus faecium
Assay: Antimicrobial activity against vancomycin-resistant Enterococcus faecium isolate F1181 assessed as inhibition of bacterial biofilm after 18 hrs by broth microdilution method
Assay type: functional
In short: as §4

Structure (SMILES)	MBIC
CCOc1cc(/C=C2\SC(=S)N(c3cccc(F)c3)C2=O)ccc1O	>=100 uM
CCOc1cc(/C=C2\SC(=S)N(c3ccc(F)cc3)C2=O)ccc1O	>=100 uM

Tested on: Enterococcus gallinarum
Assay: Antimicrobial activity against vancomycin-resistant Enterococcus gallinarum isolate 2392 on medical grade silicone disk assessed as inhibition of bacterial biofilm after 18 hrs by broth microdilution method
Assay type: functional
In short: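 Medical-grade silicone disks glued to 24-well plate bottoms. Compound added to a 1:100 overnight-culture inoculum (0.5× TSB, 1% glucose) at 2% DMSO final; ≥3 wells each, ~18 h at 37°C. Washed with water, heat-fixed 60°C 60 min, stained with 0.06% crystal violet, eluted with 30% acetic acid, OD600 read. Repeated ≥3 times.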

Structure (SMILES)	MBIC90
CCOc1cc(/C=C2\SC(=S)N(c3cccc(F)c3)C2=O)ccc1O	>=100 uM
CCOc1cc(/C=C2\SC(=S)N(c3ccc(F)cc3)C2=O)ccc1O	>=100 uM

Tested on: Staphylococcus aureus
Assay: Antimicrobial activity against Staphylococcus aureus ATCC 35556 assessed as inhibition of bacterial biofilm formation after 18 hrs by broth microdilution method in presence of 5 ug/ml fibrinogen
Assay type: functional
In short: as §1

Structure (SMILES)	MBIC
CCOc1cc(/C=C2\SC(=S)N(c3cccc(F)c3)C2=O)ccc1O	6.25 µM
CCOc1cc(/C=C2\SC(=S)N(c3ccc(F)cc3)C2=O)ccc1O	3.125 µM

Tested on: Staphylococcus aureus
Assay: Antimicrobial activity against community acquired methicillin-resistant Staphylococcus aureus isolate 38230 assessed as inhibition of bacterial biofilm after 18 hrs by broth microdilution method
Assay type: functional
In short: as §4

Structure (SMILES)	MBIC
CCOc1cc(/C=C2\SC(=S)N(c3ccc(F)cc3)C2=O)ccc1O	50 µM

Tested on: Pseudomonas aeruginosa
Assay: Antimicrobial activity against Pseudomonas aeruginosa PAO1 assessed as inhibition of bacterial biofilm after 18 hrs by broth microdilution method
Assay type: functional
In short: as §3

Structure (SMILES)	MBIC
CCOc1cc(/C=C2\SC(=S)N(c3cccc(F)c3)C2=O)ccc1O	>=100 uM
CCOc1cc(/C=C2\SC(=S)N(c3ccc(F)cc3)C2=O)ccc1O	>=100 uM

Tested on: Staphylococcus aureus
Assay: Antimicrobial activity against community acquired methicillin-resistant Staphylococcus aureus isolate 49404 assessed as inhibition of bacterial biofilm after 18 hrs by broth microdilution method
Assay type: functional
In short: as §4

Structure (SMILES)	MBIC
CCOc1cc(/C=C2\SC(=S)N(c3ccc(F)cc3)C2=O)ccc1O	63 µM

Tested on: Staphylococcus epidermidis
Assay: Antimicrobial activity against coagulase-negative Staphylococcus epidermidis isolate WTBF-41 assessed as inhibition of bacterial biofilm after 18 hrs by broth microdilution method
Assay type: functional
In short: as §4

Structure (SMILES)	MBIC
CCOc1cc(/C=C2\SC(=S)N(c3cccc(F)c3)C2=O)ccc1O	17.7 µM
CCOc1cc(/C=C2\SC(=S)N(c3ccc(F)cc3)C2=O)ccc1O	14.9 µM

From ChEMBL document CHEMBL1649230, “Aryl rhodanines specifically inhibit staphylococcal and enterococcal biofilm formation” (Antimicrob Agents Chemother, 2009)
